5HT1a antag: blocks the human serotonin 5-HT1a receptor; P08908; CHO 5-HT1a Ga15 NFAT-bla reporter, antagonist mode; inhibition, % at 10 µM; hit rate 0.68% among 62,000;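 active = inhibition above the mean of all tested compounds plus 3 SD, cut at about 43% in these data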;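 also: receptor stimulated by 5-CT agonist at 100 nM near EC80; beta-lactamase reporter measured by ratiometric fluorescence of a cleavable substrate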
HTR1E antagonist: antagonists of human 5-HT1E serotonin receptor; CHO 5-HT1E Ga15 NFAT-bla reporter, FRET, antagonist; hit rate 0.99% among 65,000; inhibition, % at 6 µM; P28566;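 active = inhibition above a set limit, the mean inhibition across every tested compound plus 3 SD, cut at about 29% in these data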;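 also: signal is the 460 over 535 nm emission ratio of beta-lactamase substrate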
S1P1 ag pot: agonists and agonism potentiators of human S1P1 receptor | hit rate 0.57% among 56,000 | activation, % at 9.5 µM | S1P1 CRE-bla cells, forskolin, beta-lactamase FRET, potentiator mode; S1P1 agonist co-added at EC20, 2 nM; 100% = saturating reference agonist, 0% = basal;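 active = activation above a cutoff set at the mean activation of all tested compounds plus 3 SD, cut at about 54% in these data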;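 also: forskolin at 4 µM as EC80 and the EC20 agonist is SEW2871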
S1P3 ag: agonists of human S1P3 receptor | Q99500 | activation, % at 4.5 µM | AID 373 | hit rate 0.1% among 60,000 | S1P3 NFAT-BLA reporter cells, agonism, FRET ratio; relative to 1 µM S1P, basal subtracted;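 active = activation above the screen-wide mean plus 3 SD, cut at about 4.5% in these data, passing the limit was not always enough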
Target sequence (Q99500 whole entry, looked up): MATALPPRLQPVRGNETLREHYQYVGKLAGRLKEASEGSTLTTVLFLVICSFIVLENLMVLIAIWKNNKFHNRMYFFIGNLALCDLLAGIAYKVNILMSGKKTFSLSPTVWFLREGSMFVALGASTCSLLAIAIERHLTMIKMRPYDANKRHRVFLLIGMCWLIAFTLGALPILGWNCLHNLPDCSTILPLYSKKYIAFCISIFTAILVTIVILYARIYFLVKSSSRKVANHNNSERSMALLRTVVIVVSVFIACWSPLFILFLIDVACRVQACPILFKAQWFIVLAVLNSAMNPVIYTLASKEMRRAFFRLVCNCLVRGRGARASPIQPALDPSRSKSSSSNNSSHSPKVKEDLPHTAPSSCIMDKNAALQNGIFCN
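Material: Human S1P3 NFAT-BLA reporter CHO cells | Incubation: Overnight plating, 4 h compound 37 °C, 2 h substrate RT | Signal: FRET β-lactamase substrate fluorescence, excitation 405 nm, 460/535 nm emission ratio, background-subtracted | Compound: 4.5 µM final, single dose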
HTR1A agonist: activates the human 5-HT1a serotonin receptor. P08908. CHO 5-HT1a Ga15 NFAT-bla reporter, FRET ratio; 0% basal, 100% maximal reference agonist. activation, % at 10 µM. hit rate 0.56% among 65,000;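 active = activation above the screen-wide mean activation plus 3 SD, cut at about 19% in these data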
HTR1E agonist: 5-HT1E (human) receptor agonism. P28566. CHO 5-HT1E Ga15 NFAT-bla reporter, FRET; 0% DMSO wells, 100% control agonist wells. activation, % at 6 µM. hit rate 0.69% among 65,000. AID 574;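 active = activation above a set limit, the screen-wide mean activation plus 3 SD, cut at about 8.5% in these data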
Hits are given with their value; – = inactive; · = no result given. Rows were chosen to be rich in hits. Some 3% of all compounds tested hit in one or more screens of this group.

SMILES | 5HT1a antag | HTR1E antagonist | S1P1 ag pot | S1P3 ag | HTR1A agonist | HTR1E agonist
CCC(c1nnnn1Cc1ccc2c(c1)OCO2)N1CCN(c2ccc(F)cc2)CC1 (configuration not stated) | 43.7 | – | – | – | – | –
O=C(N1CCC(O)(c2cccnc2)CC1)C12CC3CC(CC(C3)C1)C2 | – | – | – | – | – | –
O=C(Nc1nccs1)c1cccc(S(=O)(=O)N2CCOCC2)c1 | – | – | · | · | – | –
CS(=O)(=O)c1nc(-c2ccco2)cc(C(F)(F)F)n1 | 103.1 | 99.5 | · | · | – | –
CCc1nc(SCC(=O)Nc2ccc3c(c2)OCCO3)c2oc3ccccc3c2n1 | – | – | – | – | – | –
Cc1nc2sc(-c3ccccc3)cc2c(=O)n1-n1cccc1 | – | – | 60 | – | – | –
Cc1cccc(N2CCN(CCNC(=O)c3cc4c(s3)CS(=O)(=O)C4)CC2)c1C | – | – | · | · | 36.5 | 12.8
CN1CCC(N(C)CC(=O)Nc2cccc(Oc3ccccc3)c2)CC1 | – | – | – | – | – | –
COC(=O)CCCCC(=O)C1C(=O)CC(C)(C)C(C(=O)OC)C1=O (configuration not stated) | – | – | · | – | 24.0 | –
COc1ccc(-c2nc(CN3CCC(C(=O)N4CCc5ccccc54)CC3)c(C)o2)cc1OC | – | – | – | – | – | –
Cc1cc(C(=O)CSc2nnc(-c3ccccc3)n2C)c(C)n1C | – | – | – | – | – | –
Cc1cc(OCC(=O)Nc2ccc3c(c2)OCCO3)ccc1Cl | – | – | – | – | – | –
COc1cccc2cc(C(=O)N3CCc4ccccc43)c(=O)oc12 | – | – | – | – | – | –
CSc1nc2ccccc2n1CC(=O)Nc1ccc(C)c(C)c1 | – | – | · | · | – | 15.1
CCOc1ccc(N(CC(=O)O)S(=O)(=O)c2ccc(F)cc2)cc1 | – | – | – | – | 74.0 | –
Cc1nn(-c2ccccc2)c(Cl)c1C(=O)N1CCN(c2ncnc3c2cnn3-c2ccccc2)CC1 | 63 | 56 | – | – | – | –
CCOC(=O)C1CCCN(CC(=O)NC2CC2)C1 (configuration not stated) | – | – | – | – | 22.1 | –
CC1CCN(c2oc(-c3ccccc3Cl)nc2C#N)CC1 | · | 36.6 | – | – | – | –
CCOC(=O)C1=C(N)Oc2cc(C)n(CCc3ccc(OC)c(OC)c3)c(=O)c2C1c1cccnc1 (configuration not stated) | – | 30.5 | – | – | – | –
CCOC(=O)N1CCN(CC(O)COc2c(OC)cccc2OC)CC1 (configuration not stated) | – | – | – | – | 168.5 | –
COc1ccccc1N1CCN(c2nc(C)nc3c2oc2ccccc23)CC1 | 66.7 | 58.4 | – | – | – | –
O=C(O)CCNc1ccc2c(c1)OCCO2 | – | – | – | – | – | –
CCOC(=O)C(O)(NC(=O)c1cccnc1)C(F)(F)F (configuration not stated) | – | – | – | – | – | 10.1
O=C(Nc1cccc(F)c1)c1c(F)c(F)c(F)c(F)c1F | – | – | – | – | – | –
COc1cc2c(cc1OC)C(COc1ccc3c(C)cc(=O)oc3c1)N(C(=O)c1ccco1)CC2 (configuration not stated) | – | 30 | · | · | – | –
SMILES | 5HT1a antag | HTR1E antagonist | S1P1 ag pot | S1P3 ag | HTR1A agonist | HTR1E agonist
CCN(CC)C(=O)CSc1ccccc1N | – | – | · | – | 20 | –
Nc1c(NCc2ccccc2F)c(=O)[nH]c(=O)n1Cc1ccccc1 | – | – | · | · | 81 | –
CC(Oc1ccccc1Br)C(=O)N1CCc2ccccc21 (configuration not stated) | – | – | 87.3 | 9.9 | – | –
Cn1c(Cn2c(=O)sc3ccccc32)nnc1SCC(=O)NCc1ccc(F)cc1 | – | – | – | – | 40.2 | –
COc1cc(C(=O)N2CCN(c3cccc(C)c3C)CC2)cc(OC)c1OC | – | 50 | – | – | – | –
Cc1cccnc1NCc1ccc(O)c2ncccc12 | – | 51 | – | – | – | –
c1ccc(Cn2c(-c3ccco3)nc3nc4ccccc4nc32)cc1 | – | – | – | – | – | –
COC(=O)c1ccccc1NC(=O)CN1CCN(C23CC4CC(CC(C4)C2)C3)CC1 | – | – | – | – | – | –
COc1ccc(S(=O)(=O)Nc2cc(Cl)ccc2OC)cc1 | – | 30 | – | – | – | –
COCCCNC(=O)CCCn1c(=O)c2ccccc2n(CC(=O)Nc2c(C)cc(C)cc2C)c1=O | – | – | – | – | – | 42.6
CC(=O)Nc1cccc(NC(=O)C2CCCN2C(=O)Nc2ccccc2C)c1 (configuration not stated) | – | – | – | – | – | –
COc1ccc(N(CC(=O)N2CCCC(C)C2)S(=O)(=O)c2c(C)nn(C)c2C)cc1 (configuration not stated) | – | – | – | – | – | –
CCC1Cc2c(nc3c4c(nc(N5CCOCC5)c(C#N)c24)NC(C)=N3)O1 (configuration not stated) | – | – | – | – | – | –
O=C(CCN1CCN(c2ccccc2F)CC1)Nc1ccccc1F | – | – | – | – | – | –
Nc1nnc(-c2ccccc2)c(-c2ccccc2)n1 | – | – | – | – | – | –
Cc1sc2ncnc(SCc3ccco3)c2c1C | – | – | – | – | – | –
Cc1cc(NC(=O)CCC2CCCC2)no1 | – | – | – | – | – | –
COc1ccc(C(=O)CSc2nnc(CNc3nc(-c4ccccc4)cs3)n2C)cc1 | – | – | – | – | – | –
CC(=O)c1c(C)[nH]c(C(=O)N2CCc3ccccc32)c1C | – | – | – | – | – | –
O=C(CCNC(=O)Cn1ccc2ccccc2c1=O)NCCN1CCc2ccccc2C1 | – | – | – | – | – | –
CCOc1nc(C)ccc1-c1noc(-c2ccncc2)n1 | – | – | 56.1 | – | – | –
COC(=O)c1cnn2c(C)c(Cc3cccc(F)c3)c(C)nc12 | – | 29.9 | – | – | – | –
CCCCn1c(=O)[nH]c(=O)c2c1nc(-c1ccncc1)n2CCOC | – | – | – | – | 270 | –
c1ccc(-c2csc3nnc(SCc4ccc5c(c4)OCO5)n23)cc1 | – | 29 | – | – | – | –
CC1CCCN(C(C(=O)Nc2ccc3c(c2)OCO3)c2ccccc2)C1 (configuration not stated) | 49.3 | – | – | – | – | –
SMILES | 5HT1a antag | HTR1E antagonist | S1P1 ag pot | S1P3 ag | HTR1A agonist | HTR1E agonist
COc1ccc(N2CC(C)Cn3c2nc2c3c(=O)n(CCc3ccccc3)c(=O)n2C)cc1 (configuration not stated) | – | – | – | – | – | 12.3
CCOc1ccc(NC(=O)CN(C)CC(=O)Nc2ccccc2C#N)cc1OCC | – | – | – | – | 288.6 | –
CS(=O)(=O)N1CCc2cc(C(=O)OCC(=O)c3ccccc3)ccc21 | – | – | · | · | – | –
O=C(Nc1ccc(N2CCN(C(=O)c3ccco3)CC2)c(Cl)c1)c1cc2ccccc2o1 | – | 38.3 | · | – | – | –
Cc1ccc(S(=O)(=O)N2CCSC2c2ccco2)cc1 (configuration not stated) | – | – | – | – | – | –
Cc1ccc(-c2nnc3n2N=C(c2ccccc2Br)CS3)cc1 | – | 32.2 | – | – | – | –
